Experiments:
Canis familiaris [1] = assay: Diuretic activity in mongrel dog assessed as chloride level in excreted urine at 1 mg/kg, iv measured between 15 to 45 mins after dosage (reference value: 1 to 70 uequiv/min); format: functional, Canis lupus familiaris
Procedure, shortened: (§1)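 Compounds were given iv to dogs as Na salts in H2O. The baseline is the mean of two 15-min periods before dosing. The response is the mean of two consecutive 15-min periods of maximal Na+ excretion, usually 15–45 min post-dose. Na+, K+ and Cl- are in μequiv/min and urine volume in ml/min, reported as control/drug.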

Canis familiaris [2] = assay: Diuretic activity in mongrel dog assessed as volume of excreted urine at 1 mg/kg, iv measured between 15 to 45 mins after dosage (reference value: 1 to 4 ml/min); format: functional, Canis lupus familiaris
Procedure, shortened: as §1, with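 “H2O. […]” for “H2O.”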

Canis familiaris [3] = assay: Diuretic activity in mongrel dog assessed as potassium level in excreted urine at 1 mg/kg, iv measured between 15 to 45 mins after dosage (reference value: 6 to 47 uequiv/min); format: functional, Canis lupus familiaris
Procedure, shortened: as §1, with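 “H2O. […]” for “H2O.”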

Canis familiaris [4] = assay: Diuretic activity in mongrel dog assessed as sodium level in excreted urine at 1 mg/kg, iv measured […] after dosage (reference value: 3 to 95 uequiv/min); format: functional, Canis lupus familiaris; procedure, shortened: as §1
Canis familiaris [5] = assay: Diuretic activity in mongrel dog assessed as volume of excreted urine at 5 mg/kg, iv measured between 15 to 45 mins after dosage (reference value: 1 to 5 ml/min); format: functional, Canis lupus familiaris
Procedure, shortened: as §1, with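 “H2O. […]” for “H2O.”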

Canis familiaris [6] = assay: Diuretic activity in mongrel dog assessed as potassium level in excreted urine at 5 mg/kg, iv measured between 15 to 45 mins after dosage (reference value: 12 to 70 uequiv/min); format: functional, Canis lupus familiaris
Procedure, shortened: as §1, with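 “H2O. […]” for “H2O.”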

Canis familiaris [7] = assay: Diuretic activity in mongrel dog assessed as sodium level in excreted urine at 5 mg/kg, iv measured […] after dosage (reference value: 1 to 91 uequiv/min); format: functional, Canis lupus familiaris
Procedure, shortened: as §1, with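 “H2O. […]” for “H2O.”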

Canis familiaris [8] = assay: Diuretic activity in mongrel dog assessed as chloride level in excreted urine at 5 mg/kg, iv measured between 15 to 45 mins after dosage (reference value: 1 to 65 uequiv/min); format: functional, Canis lupus familiaris
Procedure, shortened: as §1, with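 “H2O. […]” for “H2O.”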

Canis familiaris [9] = assay: Diuretic activity in mongrel dog assessed as volume of excreted urine at 0.4 mg/kg, po measured for 6 hrs (RVb = 180 ml)
Canis familiaris [10] = assay: Diuretic activity in mongrel dog assessed as chloride level in excreted urine at 0.4 mg/kg, po measured for 6 hrs (reference value: 2 mequivalents); format: functional, Canis lupus familiaris
Canis familiaris [11] = assay: Diuretic activity in mongrel dog assessed as sodium level in excreted urine at 0.4 mg/kg, po measured for 6 hrs (reference value: 2 mequivalents); format: functional, Canis lupus familiaris
Canis familiaris [12] = assay: Diuretic activity in mongrel dog assessed as potassium level in excreted urine at 0.4 mg/kg, po measured for 6 hrs (reference value: 1 mequivalents); format: functional, Canis lupus familiaris
Canis familiaris [13] = assay: Diuretic activity in mongrel dog assessed as potassium level in excreted urine at 5 mg/kg, po measured for 6 hrs (reference value: 1 mequivalents); format: functional, Canis lupus familiaris
Canis familiaris [14] = assay: Diuretic activity in mongrel dog assessed as sodium level in excreted urine at 5 mg/kg, po measured for 6 hrs (reference value: 2 mequivalents); format: functional, Canis lupus familiaris
Canis familiaris [15] = assay: Diuretic activity in mongrel dog assessed as volume of excreted urine at 5 mg/kg, po measured for 6 hrs (RVb = 180 ml)
Canis familiaris [16] = assay: Diuretic activity in mongrel dog assessed as sodium level in excreted urine at 10 mg/kg, iv measured […] after dosage (reference value: 5 to 66 uequiv/min); format: functional, Canis lupus familiaris
Procedure, shortened: as §1, with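 “H2O. […]” for “H2O.”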

Canis familiaris [17] = assay: Diuretic activity in mongrel dog assessed as volume of excreted urine at 10 mg/kg, iv measured between 15 to 45 mins after dosage (reference value: 1 to 4 ml/min); format: functional, Canis lupus familiaris
Procedure, shortened: as §1, with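 “H2O. […]” for “H2O.”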

Canis familiaris [18] = assay: Diuretic activity in mongrel dog assessed as chloride level in excreted urine at 5 mg/kg, po measured for 6 hrs (reference value: 2 mequivalents); format: functional, Canis lupus familiaris
Canis familiaris [19] = assay: Diuretic activity in mongrel dog assessed as potassium level in excreted urine at 10 mg/kg, iv measured between 15 to 45 mins after dosage (reference value: 7 to 63 uequiv/min); format: functional, Canis lupus familiaris
Procedure, shortened: as §1, with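 “H2O. […]” for “H2O.”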

Canis familiaris [20] = assay: Diuretic activity in mongrel dog assessed as chloride level in excreted urine at 10 mg/kg, iv measured between 15 to 45 mins after dosage (reference value: 3 to 64 uequiv/min); format: functional, Canis lupus familiaris; procedure, shortened: as §1

| SMILES | Activity (Canis familiaris [1]) [uEq/min] | Activity (Canis familiaris [2]) [mL/min] | Activity (Canis familiaris [3]) [uEq/min] | Activity (Canis familiaris [4]) [uEq/min] | Activity (Canis familiaris [5]) [mL/min] | Activity (Canis familiaris [6]) [uEq/min] | Activity (Canis familiaris [7]) [uEq/min] | Activity (Canis familiaris [8]) [uEq/min] | further results |
| --- | --- | --- | --- | --- | --- | --- | --- | --- | --- |
| C/C(=C\c1ccc(OCC(=O)O)c(Cl)c1)[N+](=O)[O-] | 766 | 8 | 142 | 734 |  |  |  |  |  |
| O=C(O)COc1ccc(/C=C/[N+](=O)[O-])cc1 |  |  |  |  | 2 | 35 | 80 | 5 |  |
| C/C(=C\c1ccc(OC(C)C(=O)O)c(Cl)c1Cl)[N+](=O)[O-] (stereo not drawn) |  |  |  |  | 9 | 74 | 1191 | 1228 |  |
| C/C(=C\c1ccc(OCC(=O)O)c(Cl)c1Cl)[N+](=O)[O-] | 2163 | 11 | 104 | 2128 |  |  |  |  | Activity (Canis familiaris [9]): 628 mL; Activity (Canis familiaris [10]): 31 milliequivalent; Activity (Canis familiaris [11]): 25 milliequivalent; Activity (Canis familiaris [12]): 7 milliequivalent |
| CC/C(=C\c1ccc(OC(C)C(=O)O)c(Cl)c1Cl)[N+](=O)[O-] (stereo not drawn) | 528 | 7 | 67 | 490 |  |  |  |  |  |
| CC/C(=C\c1ccc(OCC(=O)O)c(Cl)c1)[N+](=O)[O-] | 1727 | 15 | 131 | 1618 |  |  |  |  |  |
| CC/C(=C\c1cc(Cl)ccc1OCC(=O)O)[N+](=O)[O-] |  |  |  |  | 4 | 48 | 117 | 75 |  |
| CC/C(=C\c1ccc(OCC(=O)O)c(C)c1C)[N+](=O)[O-] | 1650 | 13 | 118 | 1583 |  |  |  |  |  |
| C/C(=C\c1ccc(OCC(=O)O)cc1)[N+](=O)[O-] | 61 | 2 | 12 | 82 |  |  |  |  | Activity (Canis familiaris [13]): 2 milliequivalent; Activity (Canis familiaris [14]): 6 milliequivalent; Activity (Canis familiaris [15]): 378 mL; Activity (Canis familiaris [16]): 649 uEq/min; Activity (Canis familiaris [17]): 6 mL/min; Activity (Canis familiaris [18]): 4 milliequivalent; Activity (Canis familiaris [19]): 70 uEq/min; Activity (Canis familiaris [20]): 611 uEq/min |
| CC/C(=C\c1ccc(OCCCC(=O)O)c(Cl)c1Cl)[N+](=O)[O-] |  |  |  |  | 3 | 29 | 62 | 28 |  |
| COC(=O)COc1ccc(/C=C(\C)[N+](=O)[O-])c(Cl)c1Cl |  |  |  |  |  |  |  |  | Activity (Canis familiaris [13]): 7 milliequivalent; Activity (Canis familiaris [14]): 37 milliequivalent; Activity (Canis familiaris [15]): 769 mL; Activity (Canis familiaris [18]): 47 milliequivalent |
| CC/C(=C\c1ccc(OCC(=O)O)cc1Cl)[N+](=O)[O-] | 1431 | 13 | 101 | 1398 |  |  |  |  |  |
| C/C(=C\c1cc(Cl)cc(Cl)c1OCC(=O)O)[N+](=O)[O-] |  |  |  |  | 3 | 25 | 80 | 41 |  |
| CC/C(=C\c1ccc(OCC(=O)O)c2ccccc12)[N+](=O)[O-] | 2036 | 13 | 179 | 1848 |  |  |  |  |  |

Reference: ChEMBL document CHEMBL3272208, “(Vinylaryloxy)acetic acids. A new class of diuretic agents. 3. ((2-Nitro-1-alkenyl)aryloxy)acetic acids” (1976)
